According to paper PMC5322940 (Cell, 2016):

Target: CB1 protein (Homo sapiens, UniProt P21554, D324T/DEL307-313/E273K/E323T/H320Y/I317L/I319V/INS325[…]/K326D/Q314A/Q328R/R331I/R340E/S316A/T210A/T283V/T321G/T330A/V329G)
Assay: Affinity mass spectrometry analysis of AM6538
Format: binding
Conditions: CB1 protein co-purified with AM6538
Method in brief: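 CB1–flavodoxin fusion expressed in HEK293F and purified in DDM/CHS. Membranes took up 20 µM test compound (3 h, 4 °C), then iodoacetamide; wash and elution buffers also carried test compound. Co-purified complex was desalted on G-25 to strip free ligand. About 1 µg was ultrafiltered (30 kDa cutoff, 13,000 g, 10 min, 4 °C) in 150 mM ammonium acetate, 0.02% DDM, 0.004% CHS; retained complex collected.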

Cc1c(C(=O)NN2CCCCC2)nn(-c2ccc(Cl)cc2Cl)c1-c1ccc(C#CCCO[N+](=O)[O-])cc1 [AM6538, 4-(4-(1-(2,4-dichlorophenyl)-4-methyl-3-(piperidin-1-ylcarbamoyl)-1H-pyrazol-5-yl)phenyl)but-3-yn-1-yl nitrate]
Covalent modification of CB1 cysteine residues: no evidence of covalent modification
